Screens deposited in PubChem by several laboratories.
This is a sample that favours compounds with a hit; in the whole collection about 2.8% have one here.
NPY2 pot ag: potentiators or agonists of human neuropeptide Y receptor Y2; cells expressing NPY-Y2, potentiator/agonist read-out; activation, % at 3.6 µM; 220,000 compounds, 0.45% hits; AID 1359; in the data active = activation above about 27%;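 note: cells stimulated with NPY near EC25 plus isoproterenol at EC100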
Target sequence (P49146 whole entry, looked up): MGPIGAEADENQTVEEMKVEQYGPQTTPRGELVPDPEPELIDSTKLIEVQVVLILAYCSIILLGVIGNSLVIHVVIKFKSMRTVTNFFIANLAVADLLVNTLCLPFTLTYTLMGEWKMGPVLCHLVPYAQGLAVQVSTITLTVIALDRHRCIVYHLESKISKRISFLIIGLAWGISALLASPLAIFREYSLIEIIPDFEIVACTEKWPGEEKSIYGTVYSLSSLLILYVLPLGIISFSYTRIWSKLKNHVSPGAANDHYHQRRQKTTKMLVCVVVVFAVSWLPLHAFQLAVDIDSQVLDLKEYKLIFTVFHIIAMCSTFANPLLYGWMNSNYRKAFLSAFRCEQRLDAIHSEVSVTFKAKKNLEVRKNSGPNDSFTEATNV
EP2 modulator: EP2 receptor (human) modulation | P43116 | EP2-expressing cells, cAMP HTRF FRET, PGE2 co-stimulation | induction, % at 25 µM | 260,000 compounds, 0.83% hits | AID 940;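 active = compounds whose cAMP rise, as percent of the full-agonist control response, exceeds 60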;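 note: rat C6 glioma line stably carrying human EP2 under a CMV promoter; the protocol text gives 20 µM as final concentration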
Target sequence (P43116 whole entry, looked up): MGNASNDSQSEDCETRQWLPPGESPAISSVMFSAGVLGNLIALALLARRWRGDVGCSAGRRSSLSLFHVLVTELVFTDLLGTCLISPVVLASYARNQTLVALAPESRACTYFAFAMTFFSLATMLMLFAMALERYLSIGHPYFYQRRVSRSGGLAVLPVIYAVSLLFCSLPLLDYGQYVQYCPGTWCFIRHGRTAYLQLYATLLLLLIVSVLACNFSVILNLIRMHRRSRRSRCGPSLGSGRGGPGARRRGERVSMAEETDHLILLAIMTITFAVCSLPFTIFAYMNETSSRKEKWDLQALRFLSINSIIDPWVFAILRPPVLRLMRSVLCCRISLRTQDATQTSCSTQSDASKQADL
EP2 antag: blocks the human prostaglandin E2 receptor EP2 | C6 glioma cells expressing human EP2, cAMP TR-FRET; cells stimulated with saturating PGE2 | P43116 | AID 1422 | inhibition, % at 25 µM | 260,000 compounds, 0.52% hits;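 active = percent inhibition above 40 after rounding to a whole number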;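 note: rat C6 glioma host cells with rolipram phosphodiesterase inhibitor present; the protocol text gives 20 µM as final concentration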
NPY1 pot ag: potentiators or agonists of human neuropeptide Y receptor Y1; P25929; NPY-Y1 expressing cells, potentiator/agonist activation; activation, % at 3.6 µM; 220,000 compounds, 0.37% hits; AID 1304; in the data active = activation above about 33%, passing the limit was not always enough;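 note: cells stimulated with NPY at EC10 then isoproterenol at EC100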
NPY Y2 blocker: antagonists of human neuropeptide Y receptor Y2 | 140,000 compounds, 0.99% hits | P49146 | NPY-Y2 expressing cells, antagonist mode | inhibition, % at 2.7 µM
NPY-Y1 antag: NPY-Y1 (human) receptor antagonism | P25929 | HEK293-CNG Y1 cells, membrane potential fluorescence; NPY at EC95, then isoproterenol | inhibition, % at 3.6 µM | 200,000 compounds, 1% hits | AID 1040;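 active = inhibition above the campaign mean inhibition of all tested compounds plus 3 SD, cut at about 20% in these data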
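Assay system: HEK293 Y1/CNG channel cell line; Doses: single compound dose of 3.6 µM, 0.4% DMSO; Timing: dye 3 h, compound 60 min room temperature, stimulation 45 min; Technique: Membrane-potential fluorescent dye readout; Measure: % inhibition of NPY effect.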
NPY1 antag conf: human NPY-Y1 antagonism, confirmation; 1,200 compounds, 21% hits; shares compounds with NPY-Y1 antag; HEK293-CNG NPY-Y1, membrane potential fluorescence, cAMP; NPY challenge against isoproterenol-raised cAMP; inhibition, % at 3.6 µM; in the data active = inhibition above about 20%
NPY2 antag ctr: antagonizes human NPY-Y2, counter-screen to NPY-Y1 antagonists. shares compounds with NPY-Y1 antag. HEK293 NPY-Y2 CNG membrane potential fluorescence, antagonism; cells given NPY, then isoproterenol. inhibition, % at 3.6 µM. 1,200 compounds, 28% hits. AID 1255
Of the large screens only hits and unclear results are named; the others gave an inactive call (follow-up assays come after a bar, where shown). Cut-off read from the data, not from the text of the source, unless noted: active = inhibition above about 17%; inactive = the rest.

COC(=O)/C(=N/Nc1ccccc1C)N1CCCc2ccccc21	NPY-Y1 antag 36 | NPY1 antag conf inactive | NPY2 antag ctr inactive
Cc1ccc(CSc2nc3ccccc3c(=O)n2Cc2ccco2)cc1	NPY-Y1 antag 28 | NPY1 antag conf inactive | NPY2 antag ctr inactive
Cc1cc2nc(SCC#N)[nH]c2cc1C	none (no result: NPY2 pot ag, NPY1 pot ag, NPY Y2 blocker, NPY-Y1 antag)
CC(=O)C1=C(O)C(=O)N(c2ccc(C)cc2)C1c1cccnc1 (configuration not stated)	none (no result: NPY2 pot ag, NPY1 pot ag, NPY Y2 blocker, NPY-Y1 antag)
COc1ccc2[nH]c(=O)c(CN(C3CCCCC3)S(=O)(=O)c3ccc(Cl)cc3)cc2c1	none (no result: NPY2 pot ag, NPY1 pot ag, NPY Y2 blocker, NPY-Y1 antag)
O=C(NC1CCCCC1)C(c1ccc2ncccc2c1)N(Cc1ccccc1)C(=O)c1ccc2c(c1)OCCO2 (configuration not stated)	none
Cc1cccc(C(=O)Nc2cccc(OC(=O)c3cccc(C)c3)c2)c1	NPY-Y1 antag 27 | NPY1 antag conf inactive | NPY2 antag ctr inactive
CCCn1c(NC(=O)c2ccc(Cl)c(S(=O)(=O)N3CCCC3)c2)nc2ccccc21	NPY-Y1 antag 22 | NPY1 antag conf inactive | NPY2 antag ctr 22
CCOC(=O)C1=C(C)NC(C)=C(C(=O)OCC)C1c1cccc(OC)c1	none (no result: NPY2 pot ag, NPY1 pot ag, NPY Y2 blocker, NPY-Y1 antag)
O=c1cnn([C@@H]2O[C@H](CO)[C@@H](O)[C@H]2O)c(=O)[nH]1	NPY-Y1 antag 70 | NPY1 antag conf inactive | NPY2 antag ctr inactive
COc1cc(-c2nnc(COc3ccc4ccccc4c3)o2)cc(OC)c1OC	NPY-Y1 antag 23 (no result: EP2 antag) | NPY1 antag conf inactive | NPY2 antag ctr inactive
CC1CCN(S(=O)(=O)c2ccc(I)cc2)CC1	none (no result: NPY2 pot ag, NPY1 pot ag, NPY Y2 blocker, NPY-Y1 antag)
CCN(CC)CCn1c(SCC(=O)Nc2ccc(F)cc2)nc2c(sc3ccccc32)c1=O	NPY-Y1 antag 35 (no result: NPY Y2 blocker) | NPY1 antag conf inactive | NPY2 antag ctr 29
COc1ccc(C(=O)c2coc3ccc(O)c(CN4CCCC4)c23)cc1	NPY-Y1 antag 21 | NPY1 antag conf inactive | NPY2 antag ctr 21
CCC(C)(C(=O)NC1CCCC1)N(Cc1cccs1)C(C)=O (configuration not stated)	none
COc1nc(OC)nc(N2CCC(C(=O)Nc3cccc4ccccc34)CC2)n1	NPY-Y1 antag 35 | NPY1 antag conf inactive | NPY2 antag ctr inactive
COc1ccc(C(=O)CSc2ccc(-c3ccc(C)cc3)nn2)cc1	NPY-Y1 antag 25 | NPY1 antag conf inactive | NPY2 antag ctr inactive
Oc1ccc(-c2nc3cnccn3c2Nc2ccc3c(c2)OCCO3)cc1	none (no result: EP2 antag)
CC(=O)NC1(c2ccccc2)CCN(CC(=O)N2CCOCC2)CC1	none (no result: NPY2 pot ag, NPY1 pot ag, NPY Y2 blocker, NPY-Y1 antag)
COC(=O)COc1cccc(NC(=O)c2cccc(C)c2)c1	none (no result: NPY Y2 blocker)
Cc1cccc(NC(=O)C2C3CCC4C(CCC32)C4(Cl)Cl)c1 (configuration not stated)	NPY-Y1 antag 28 | NPY1 antag conf inactive | NPY2 antag ctr inactive
O=C1C=C(NCc2ccc(Cl)c(Cl)c2)C2(CCCCC2)O1	NPY-Y1 antag 42 | NPY1 antag conf inactive | NPY2 antag ctr inactive
O=C(Nc1ccccc1Cl)c1ccccc1	none (no result: NPY Y2 blocker)
Cc1cc(/C=C2\SC(=O)N(CC(=O)N3CCOCC3)C2=O)c(C)n1C	none (no result: NPY2 pot ag, NPY1 pot ag, NPY Y2 blocker, NPY-Y1 antag)
CC(C)[C@H]1CN(Cc2ccccc2F)CCN1C(=O)c1ccco1	none (no result: NPY2 pot ag, EP2 antag, NPY1 pot ag, NPY Y2 blocker, NPY-Y1 antag)
CC(C)CCNC(=O)/C=C/c1ccc(Br)cc1	NPY-Y1 antag 20 | NPY1 antag conf inactive | NPY2 antag ctr inactive
COc1ccc(N(C)S(=O)(=O)c2cccc(C(=O)N(C)Cc3ccc(C)o3)c2)cc1	NPY-Y1 antag 31 (no result: NPY Y2 blocker) | NPY1 antag conf inactive | NPY2 antag ctr inactive
COc1cc(OC)cc(C(=O)Nc2ccc(N3CCN(C(=O)C(C)C)CC3)cc2)c1	none (no result: NPY2 pot ag, NPY1 pot ag, NPY Y2 blocker, NPY-Y1 antag)
Cc1cc(C(=O)CSc2nc3ccccc3c(=O)n2C)c(C)n1CC1CCCO1 (configuration not stated)	NPY-Y1 antag 27 (no result: NPY Y2 blocker) | NPY1 antag conf 33 | NPY2 antag ctr inactive
N#Cc1nc(COc2ccc(Br)cc2)oc1NCCCn1ccnc1	NPY-Y1 antag 26 (no result: EP2 antag) | NPY1 antag conf inactive | NPY2 antag ctr inactive
CCOc1ccc(/C=C/c2[nH]c(=O)[nH]c(=O)c2[N+](=O)[O-])cc1OCC	none (no result: NPY2 pot ag, NPY1 pot ag, NPY Y2 blocker, NPY-Y1 antag)
COC(=O)c1ccc(-c2noc(CN3CCCCC3c3nccn3C)n2)cc1 (configuration not stated)	NPY-Y1 antag 33 (no result: NPY Y2 blocker) | NPY1 antag conf inactive | NPY2 antag ctr inactive
Cc1cc(C)c(C#N)c(Oc2ccccc2)n1	none
S=c1[nH]nc(-c2cc3c(s2)-c2ccccc2CC3)o1	none
Cc1cc(N/N=C2/CCCc3ccccc32)nc2ccccc12	NPY-Y1 antag 29 (no result: NPY Y2 blocker) | NPY1 antag conf 32 | NPY2 antag ctr 29
Cc1ccc(CN(Cc2cc3ccc(C)cc3[nH]c2=O)C(c2nnnn2C2CCCCC2)C(C)C)cc1 (configuration not stated)	none (no result: NPY2 pot ag, NPY1 pot ag, NPY Y2 blocker, NPY-Y1 antag)
COc1ccc(/C=C/c2nc3ccccc3n2C)cc1	none (no result: NPY Y2 blocker)
CCc1sc(C(=O)Nc2cc(Cl)ccc2N2CCCCC2)cc1C	NPY-Y1 antag 21 | NPY1 antag conf inactive | NPY2 antag ctr inactive
Cc1ccc(/C=C/C(O)=C2/C(=O)N(C)C3(C)CC2c2ccccc2O3)cc1 (configuration not stated)	none
Cc1c(Cl)cnc(NC(=O)COC(=O)Cc2coc3ccc4ccccc4c23)c1Cl	NPY-Y1 antag 23 | NPY1 antag conf inactive | NPY2 antag ctr inactive
CSCC(C)N1CCC(CO)(CCCc2ccccc2)CC1 (configuration not stated)	none (no result: NPY Y2 blocker)
C=CCn1c(-c2ccccc2)cc(SC)c(C#N)c1=O	none (no result: NPY Y2 blocker)
COc1ccc(C(=O)CSc2nnc(COc3ccc(C#N)cc3)n2-c2ccccc2)cc1	none
Cc1ccc(-c2cc3cccc[n+]3cc2-c2ccc(C)cc2)cc1	NPY-Y1 antag 22 | NPY1 antag conf 32 | NPY2 antag ctr 21
COC(=O)C1=C(C)N(C)C(C)=C(C(=O)OC)C1c1ccccc1C	none
Cc1noc(NS(=O)(=O)c2ccc(NC(=O)c3ccc(OC(C)C)cc3)cc2)c1C	NPY-Y1 antag 54 (no result: NPY Y2 blocker) | NPY1 antag conf inactive | NPY2 antag ctr inactive
COc1ccc(C(=O)/C(C#N)=N/Nc2cccc([N+](=O)[O-])c2)cc1	NPY-Y1 antag 26 (no result: NPY Y2 blocker) | NPY1 antag conf 29 | NPY2 antag ctr inactive
